Assay results as given in ChEMBL document CHEMBL1141109, “Synthesis of an estrogen receptor beta-selective radioligand: 5-[18F]fluoro-(2R,3S)-2,3-bis(4-hydroxyphenyl)pentanenitrile and comparison of in vivo distribution with 16alpha-[18F]fluoro-17beta-estradiol” (J Med Chem, 2005).
Each block holds one compound with its values, some of them ahead of it.

Key:
[1] = Biodistribution of [18F]FES in beta estrogen receptor knock out mouse uterus after 30 min(n=2); mice in nonestrus stage; assay type: ADME, organism-based; conditions: in vivo, 0.5 h
[2] = Biodistribution of [18F]FES in alpha estrogen receptor knock out mouse spleen after 2 h; (n=3); assay type: ADME, organism-based; conditions: in vivo
[3] = Biodistribution of [18F]FES in alpha estrogen receptor knock out mouse uterus after 1 h; (n=3); assay type: ADME, organism-based; conditions: in vivo
[4] = Biodistribution of [18F]FES in alpha estrogen receptor knock out mouse brain after 1 h; (n=3); assay type: ADME, organism-based; conditions: in vivo
Procedure, shortened: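 αERKO mice were kept on estrogen-free chow and studied in diestrus, as staged by vaginal smear. Each was injected with 13 µCi tracer in 100 µL 10% ethanol/saline and killed at 30 min, 1 h or 2 h (n = 3 each). Organ activity was gamma-counted and expressed as %ID/g ± SD.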

[5] = Biodistribution of [18F]FES in alpha estrogen receptor knock out mouse ovaries after 30 min; (n=3); assay type: ADME, organism-based, Female gonad; conditions: in vivo, 0.5 h
[6] = Biodistribution of [18F]FES in beta estrogen receptor knock out mouse lung after 30 min; (n=3); assay type: ADME, organism-based; conditions: in vivo, 0.5 h
[7] = Biodistribution of [18F]FES in alpha estrogen receptor knock out mouse fat after 1 h; (n=3); assay type: ADME, organism-based, Adipose tissue; conditions: in vivo
Procedure, shortened: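 Female αERKO mice rested 48 h after shipping and fed estrogen-free chow. Estrous stage was checked by daily vaginal smears, and mice were used in diestrus. Each received 13 µCi [18F]FES in 100 µL 10% ethanol/saline. Animals were sacrificed at 30 min, 1 h or 2 h (n = 3 each). Tissue uptake is reported as %ID/g ± SD.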

[8] = Biodistribution of [18F]FES in beta estrogen receptor knock out mouse spleen after 30 min(n=2); mice in nonestrus stage; assay type: ADME, organism-based; conditions: in vivo, 0.5 h
[9] = Biodistribution of [18F]FES in beta estrogen receptor knock out mouse blood after 2 h; (n=3); assay type: ADME, organism-based; conditions: in vivo
[10] = Biodistribution of [18F]FES in alpha estrogen receptor knock out mouse kidney after 30 min; (n=3); assay type: ADME, organism-based; conditions: in vivo, 0.5 h
Procedure, shortened: (§1)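 Female αERKO mice were rested 48 h after shipping and fed estrogen-free chow. They were staged by daily vaginal smears and studied in diestrus. Each received 13 µCi [18F]FES in 100 µL 10% ethanol/saline and was sacrificed at 30 min, 1 h or 2 h (n = 3 per time). Tissue uptake is given as %ID/g ± SD.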

[11] = Biodistribution of [18F]-FES in beta estrogen receptor knock out mouse heart after 30 min; (n=3); assay type: ADME, organism-based; conditions: in vivo, 0.5 h
Procedure, shortened: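 Female βERKO mice in estrus were used because repeated swabbing had induced pseudopregnancy. They were fed estrogen-free chow. Each received 13 µCi [18F]FES in 100 µL 10% ethanol/saline and was sacrificed at 30 min, 1 h or 2 h (n = 3 each). Tissue uptake is given as %ID/g ± SD.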

[12] = Biodistribution of [18F]FES in alpha estrogen receptor knock out mouse blood after 2 h; (n=3); assay type: ADME, organism-based; conditions: in vivo; procedure, shortened: as §1
[13] = Biodistribution of [18F]FEDPN in alpha estrogen receptor knock out mouse bone after 1 h; (n=3); assay type: ADME, organism-based, Bone element; conditions: in vivo
Procedure, shortened: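 ERKO female mice (αERKO or βERKO), rested 48 h after shipping, placed on estrogen-free chow, and staged by daily vaginal smears. Injected in a nonestrous stage with 11 µCi [18F]FEDPN in 130 µL of 10% ethanol/saline. Killed at 30 min, 1 h or 2 h. Organs counted and reported as %ID/g ± SD, three animals per point.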

[14] = Biodistribution of [18F]FEDPN in beta estrogen receptor knock out mouse blood after 30 min; (n=3); assay type: ADME, organism-based; conditions: in vivo, 0.5 h
Procedure, shortened: (§2)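 αERKO and βERKO mice, staged by daily vaginal smears and kept on estrogen-free chow, were studied in a nonestrous stage. Each mouse received 11 μCi of tracer in 130 μL of 10% ethanol/saline. Mice were killed at 30 min, 1 h or 2 h (n = 3 each). Organs were removed, blotted, weighed and gamma-counted against an injectate standard. Uptake is given as %ID/g ± SD.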

[15] = target: Estrogen receptor (Mus musculus) (UniProt O08537+P19785); experiment: Ratio of [18F]FEDPN uptake in ovaries of ERbeta KO-mouse and ERalpha KO-mouse (nonestrus) after 1 hr
Chain of Estrogen receptor (Mus musculus) (O08537 whole entry, looked up): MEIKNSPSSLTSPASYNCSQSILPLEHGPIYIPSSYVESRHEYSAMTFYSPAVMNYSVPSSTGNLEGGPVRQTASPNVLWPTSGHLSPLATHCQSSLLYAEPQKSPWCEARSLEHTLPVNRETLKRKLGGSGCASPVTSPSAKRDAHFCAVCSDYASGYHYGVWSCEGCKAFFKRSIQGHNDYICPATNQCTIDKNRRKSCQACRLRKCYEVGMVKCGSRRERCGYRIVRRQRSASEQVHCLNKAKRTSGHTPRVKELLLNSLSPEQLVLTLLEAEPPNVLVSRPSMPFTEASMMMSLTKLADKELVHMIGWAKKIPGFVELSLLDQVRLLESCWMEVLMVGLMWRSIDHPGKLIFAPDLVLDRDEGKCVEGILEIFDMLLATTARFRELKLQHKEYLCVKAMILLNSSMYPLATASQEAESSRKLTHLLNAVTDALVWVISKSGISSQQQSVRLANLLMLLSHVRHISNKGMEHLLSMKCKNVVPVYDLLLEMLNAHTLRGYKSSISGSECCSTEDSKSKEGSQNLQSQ
Chain of Estrogen receptor (Mus musculus) (P19785 whole entry, looked up): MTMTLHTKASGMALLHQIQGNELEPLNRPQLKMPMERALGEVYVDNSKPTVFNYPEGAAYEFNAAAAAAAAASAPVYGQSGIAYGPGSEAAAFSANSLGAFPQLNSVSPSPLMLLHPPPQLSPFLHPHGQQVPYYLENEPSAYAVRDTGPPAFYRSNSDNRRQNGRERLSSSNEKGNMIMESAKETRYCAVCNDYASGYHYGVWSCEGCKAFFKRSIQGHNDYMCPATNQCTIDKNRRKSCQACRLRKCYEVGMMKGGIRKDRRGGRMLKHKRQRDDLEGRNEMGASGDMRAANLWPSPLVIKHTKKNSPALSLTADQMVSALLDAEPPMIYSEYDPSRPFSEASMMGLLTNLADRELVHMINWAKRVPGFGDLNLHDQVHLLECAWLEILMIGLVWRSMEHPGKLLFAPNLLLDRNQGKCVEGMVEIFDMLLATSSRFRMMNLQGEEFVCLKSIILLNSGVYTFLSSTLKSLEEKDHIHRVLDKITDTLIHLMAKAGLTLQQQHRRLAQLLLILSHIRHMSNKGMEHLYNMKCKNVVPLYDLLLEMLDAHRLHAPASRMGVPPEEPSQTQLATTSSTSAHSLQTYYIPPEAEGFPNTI

[16] = Biodistribution of [18F]FEDPN in beta estrogen receptor knock out mouse bone after 30 min; (n=3); assay type: ADME, organism-based, Bone element; conditions: in vivo, 0.5 h; procedure, shortened: as §2
[17] = Biodistribution of [18F]FEDPN in rat blood after 2 h when given in tail vein; (n=5); assay type: ADME, organism-based; conditions: in vivo, iv
Procedure, shortened: (§3)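 Immature female Sprague–Dawley rats (<25 days old) under isoflurane/O2 got 20 µCi tracer in 150 µL 20% ethanol/saline by tail vein. […] Rats were killed at 30 min, 1 h or 2 h. Organs were blotted, weighed and gamma-counted against an injectate standard. Data are %ID/g ± SD, five rats per point.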

[18] = Biodistribution of [18F]FEDPN in beta estrogen receptor knock out mouse uterus after 30 min; (n=3); assay type: ADME, organism-based; conditions: in vivo, 0.5 h
Procedure, shortened: (§4)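 αERKO and βERKO mice were fed estrogen-free chow and staged by daily vaginal smears. Mice in a nonestrous stage each received 11 µCi tracer in 130 µL 10% ethanol/saline. Organs were taken at 30 min, 1 h or 2 h and gamma-counted. Uptake is expressed as %ID/g ± SD, three animals per point.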

[19] = Biodistribution of [18F]FEDPN in rat bone after 1 h when given in tail vein; (n=5); assay type: ADME, organism-based, Bone element; conditions: in vivo, iv; procedure, shortened: as §3
[20] = Biodistribution of [18F]FEDPN in beta estrogen receptor knock out mouse lung after 1 h; (n=3); assay type: ADME, organism-based; conditions: in vivo; procedure, shortened: as §2
[21] = Biodistribution of [18F]-FEDPN in rat muscle after 2 hr when given in tail vein; (n=5); assay type: ADME, organism-based, Muscle tissue; conditions: in vivo, iv
Procedure, shortened: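 Immature female Sprague–Dawley rats (<25 days old) anesthetized with isoflurane/O2. Given 20 µCi tracer by tail vein in 150 µL of 20% ethanol/saline. […] Killed at 30 min, 1 h or 2 h. Blood and organs blotted, weighed and gamma-counted against a standard dilution of the injectate. Reported as %ID/g ± SD, n=5.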

[22] = Biodistribution of [18F]FEDPN in rat liver after 1 h when given in tail vein; (n=5); assay type: ADME, organism-based; conditions: in vivo, iv; procedure, shortened: as §3
[23] = Biodistribution of [18F]FEDPN in beta estrogen receptor knock out mouse ovaries after 2 h; (n=3); assay type: ADME, organism-based, Female gonad; conditions: in vivo; procedure, shortened: as §2
[24] = Biodistribution of [18F]FEDPN in rat lung after 1 h when given in tail vein; (n=5); assay type: ADME, organism-based; conditions: in vivo, iv; procedure, shortened: as §3
[25] = Biodistribution of [18F]FEDPN in beta estrogen receptor knock out mouse uterus after 1 h; (n=3); assay type: ADME, organism-based; conditions: in vivo; procedure, shortened: as §4
[26] = Biodistribution of [18F]FEDPN in alpha estrogen receptor knock out mouse thymus after 2 h; (n=3); assay type: ADME, organism-based; conditions: in vivo; procedure, shortened: as §2
[27] = Biodistribution of [18F]FEDPN in alpha estrogen receptor knock out mouse lung after 1 h; (n=3); assay type: ADME, organism-based; conditions: in vivo; procedure, shortened: as §2
[28] = Biodistribution of [18F]FEDPN in rat bone after 1 h block when given in tail vein; (n=5); assay type: ADME, organism-based, Bone element; conditions: in vivo, iv; procedure, shortened: as §3
[29] = Biodistribution of [18F]FEDPN in rat lung after 30 min when given in tail vein; (n=5); assay type: ADME, organism-based; conditions: in vivo, iv, 0.5 h; procedure, shortened: as §3
[30] = Biodistribution of [18F]FEDPN in alpha estrogen receptor knock out mouse muscle after 30 min; (n=3); assay type: ADME, organism-based, Muscle tissue; conditions: in vivo, 0.5 h; procedure, shortened: as §2
[31] = Biodistribution of [18F]FEDPN in beta estrogen receptor knock out mouse spleen after 30 min; (n=3); assay type: ADME, organism-based; conditions: in vivo, 0.5 h; procedure, shortened: as §2

- Biodistribution [1]: 18.86 %ID/g
- Biodistribution [2]: 0.18 %ID/g
- Biodistribution [3]: 0.82 %ID/g
- Biodistribution [4]: 0.07 %ID/g
- Biodistribution [5]: 2.52 %ID/g
- Biodistribution [6]: 3.74 %ID/g
- Biodistribution [7]: 0.14 %ID/g
- Biodistribution [8]: 1.29 %ID/g
- Biodistribution [9]: 0.16 %ID/g
- Biodistribution [10]: 2.46 %ID/g
- Biodistribution [11]: 1.04 %ID/g
- Biodistribution [12]: 0.12 %ID/g
Compound: C[C@]12CC[C@@H]3c4ccc(O)cc4CC[C@H]3[C@@H]1C[C@@H](F)[C@@H]2O [FLUOROESTRADIOL]

- Biodistribution [13]: 4.13 %ID/g
- Biodistribution [14]: 0.79 %ID/g
- Ratio [15]: 0.79
- Biodistribution [16]: 3.35 %ID/g
- Biodistribution [17]: 0.24 %ID/g
- Biodistribution [18]: 1.85 %ID/g
- Biodistribution [19]: 2.22 %ID/g
- Biodistribution [20]: 1.71 %ID/g
- Biodistribution [21]: 0.09 %ID/g
- Biodistribution [22]: 1.51 %ID/g
- Biodistribution [23]: 0.17 %ID/g
- Biodistribution [24]: 0.44 %ID/g
- Biodistribution [25]: 0.54 %ID/g
- Biodistribution [26]: 0.28 %ID/g
- Biodistribution [27]: 2.04 %ID/g
- Biodistribution [28]: 1.82 %ID/g
- Biodistribution [29]: 0.71 %ID/g
- Biodistribution [30]: 1.21 %ID/g
- Biodistribution [31]: 0.87 %ID/g
Compound: N#C[C@H](c1ccc(O)cc1)[C@@H](CCF)c1ccc(O)cc1
